The list is not random: actives were taken first. Their share in the collection is about 3.4%.
SF1 activator: activates the human nuclear receptor SF-1; Q13285; CHO-K1 Gal4-SF-1 LBD luciferase reporter; % increase over DMSO SF-1-specific signal; activation, % at 10 µM; 1.9% of 65,000 active;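 active = activation above the mean activation of all tested compounds plus 3 SD, cut at about 50% in these data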
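material = CHO-K1 cells with Gal4–hSF-1 LBD chimera plus Gal4-driven luciferase | compound = 10 µM single point, 1% DMSO | incubation = 20 h compound exposure at 37 °C after 1 h cell settling | measured by = SteadyLite luciferase luminescence | evaluation = percent activation relative to DMSO median and mock-transfected background | control set = DMSO negative control and −SF1 background wells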
RORA act: RORA (human) activation; CHO-K1 Gal4-RORA LBD luciferase reporter, luminescence; percent increase over mock-subtracted basal signal; activation, % at 10 µM; 1.5% of 65,000 active; AID 560;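 active = activation above the mean of all tested compounds plus 3 SD, cut at about 49% in these data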;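 also: 0% = DMSO-treated RORA cells and 100% = added signal equal to DMSO minus mock-transfected cells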
Cdc25B inh: human M-phase inducer phosphatase 2 inhibition; P30305; recombinant Cdc25B, OMFP fluorescence Ex485/Em525; inhibition, %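 (compounds tested at 10 µM final in the well)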; 0.1% of 65,000 active; AID 368; in the data active = inhibition above about 50%
MKP-1 inh: inhibitors of human MKP-1 phosphatase | inhibition, %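 (compounds tested at a single concentration somewhere between 10 and 100 µM)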 | P28562 | AID 374 | 0.15% of 65,000 active | recombinant MKP-1, OMFP hydrolysis fluorescence;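 active = inhibition above about 50%, limit read from the data; inconclusive = inhibition over screen mean plus 3 SD, below that limit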;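 also: 0% = DMSO max control wells and 100% = wells with enzyme stopped by NaOH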
Hsp90 block: displaces geldanamycin probe from tumor Hsp90; P07900; NCI-N417 lysate Hsp90, Cy3B-geldanamycin FP displacement; 0.35% of 64,000 active; inhibition, % at 30 µM;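 active = inhibition above 50%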;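 also: 0% = tracer plus lysate wells and 100% = tracer alone without lysate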
JNK3 inh: inhibitors of human JNK3 kinase | purified JNK3 kinase activity, HTS | 0.61% of 60,000 active | P53779 | inhibition, % at 8 µM; in the data active = inhibition above about 17%;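 also: 0% = DMSO and 100% = reference inhibitor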
Redox cycler: redox cycling H2O2 generation, MKP probe counter-screen; shares compounds with MKP-1 inh; DTT, phenol red/HRP; EC50, µM; 60 tested, under 10 active; AID 672; call rule not given here
The depositor's hits bear a star; u = inconclusive; x = not tested or not shown.

SMILES	SF1 activator	RORA act	Cdc25B inh	MKP-1 inh	Hsp90 block	JNK3 inh	Redox cycler
Cc1cc(C)n2c(SCC(=O)N3CCN(S(=O)(=O)c4ccc(Cl)cc4)CC3)nnc2n1	-12.2	3.1	-0.7	56.3*	-5.1	-1.4	>50
Cc1cc(NC(=O)c2ccc(S(=O)(=O)N3CCCC3)cc2)nc2c1c(=O)oc1ccccc12	-8.2	5.4	-0.3	66.8*	-2.9	x	>50
O=C(CSc1nnc(CNc2ccc(F)cc2)n1Cc1ccccc1)N1CCOCC1	-15.7	-14.0	-19.3	6.1	-4.6	-4.1	x
Nc1nc2c(s1)CCc1c-2cnn1-c1ccccc1	91.1*	16.8	18.7	51.7*	93.0*	-0.6	>50
CSC(=O)CC(=O)NC(=O)c1ccccc1	-18.7	-1.7	1.5	-6.3	-4.0	1.7	x
O=C(c1cccs1)c1no[n+]([O-])c1C(=O)c1cccs1	4.4	-36.0	11.0	91.2*	-5.7	-4.2	>50
CCOC(=O)c1ccc2c(c1)C1C=CCC1C(C(=O)O)N2 (configuration not stated)	11.2	0.0	27.4	56.9*	-0.1	-1.3	>50
O=C(NCCCN1CCOCC1)c1cc2ccccc2oc1=O	17.9	3.8	1.0	-4.1	1.2	3.1	x
Cc1cccc(OCCCN2CCCCCC2)c1	5.2	-0.7	-11.3	-14.1	-5.1	-2.3	x
N#CC1(c2ccccc2)CCCN1C(=O)c1ccc(Br)o1 (configuration not stated)	8.7	7.0	-5.3	13.4	-2.8	7.0	x
CCCCCC#CCC#CCC#CCC#CCCCC(=O)O	-4.4	-9.6	20.2	29.4	-14.8	4.0	>50
COc1ccc(Cn2c(C)nc3c(c2=O)c2nc4ccccc4nc2n3Cc2ccco2)cc1	-7.2	-2.4	6.9	40.5	-8.6	-0.4	>50
FC(F)(F)c1ccc(N2CCOCC2)c(Nc2nc3ccccc3n3cnnc23)c1	-14.0	2.0	-10.2	61.2*	-0.4	-5.7	>50
COc1ccc(-n2c(NC(=O)c3ccco3)c(C#N)c3nc4ccccc4nc32)cc1	5.3	12.9	6.1	24.0	41.0	8.9	>50
COc1ccc(C2(C(F)(F)F)NC(=O)N(C)C(=O)N2C)cc1 (configuration not stated)	-13.8	30.3	-12.5	10.7	x	x	x
